In ChEMBL document CHEMBL4689842, “EUbOPEN Chemogenomics Library wave 1” (2021):
Several values for one entry are separate records, joined by “and”; a condition that tells them apart may be missing. Equal entries are not always repeated.

Key:
Type in all cases: toxicity, cell-based
[1] = system: Fibroblast; experiment: Multiplex assay against human fibroblast; details: 48 h, 10 µM, compound concentration 10 uM
Method in brief: (§1)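 Tubulin, mitochondrial-mass and membrane-permeability phenotypes are per cents of healthy-nucleus cells. Cells were gated by CellPathfinder machine learning into Hoechst high-intensity objects or normal cells, normal cells into healthy, pyknosed or fragmented nuclei, and pyknosed cells into mitotic or apoptotic. Before that, live cells stained at seeding with Hoechst33342, BioTracker Green Microtubule Cytoskeleton Dye, MitoTracker Red and Annexin V Alexa Fluor 680 were imaged on a CQ1 microscope at 37°C and 5% CO2 after compound addition.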

[2] = system: HEK-293T; experiment: Incucyte cell viability with HEK293T; details: human, 10 µM, compound concentration 10 uM; note: filed as whole numbers so only -1 and 0 and 1 occur
[3] = system: U2OS; experiment: Incucyte cell viability with U2OS; details: human, 10 µM, compound concentration 10 uM; note: filed as whole numbers so only -1 and 0 and 1 occur
[4] = system: U2OS; experiment: Multiplex assay against U2OS; details: human, 10 µM, compound concentration 10 uM; method in brief: as §1
[5] = 6 h, replicate number 1, timepoint 6 hours
[6] = 12 h, replicate number 1, timepoint 12 hours
[7] = 18 h, replicate number 1, timepoint 18 hours
[8] = 24 h, replicate number 1, timepoint 24 hours

C1=N/C2=N/c3ccc(OCCN4CCCC4)c(c3)COC/C=C\COCc3cccc(c3)C(=C1)N2
Population Mitotic Cells (%) ([1]; replicate 1): 12% | Population Normal (%) ([1]; replicate 1): 79% | Population Pyknosed Nuclei (%) ([1]; replicate 1): 24% | Population Tubulin-Different-Phenotype (%) ([1]; replicate 1): 50% | Total Cell Count ([1]; replicate 1): 82 | Population Apoptotic (%) ([1]; replicate 2): 94% | Population Fragmented Nuclei (%) ([1]; replicate 2): 68% | Population Healthy Nuclei (%) ([1]; replicate 2): 5% | Population Hoechst High Intensity Objects (%) ([1]; replicate 2): 14% | Population Membrane Permeable-Phenotype (%) ([1]; replicate 2): 0% | Population Mitochondria Different-Phenotype (%) ([1]; replicate 2): 100% | Population Mitotic Cells (%) ([1]; replicate 2): 5% | Population Normal (%) ([1]; replicate 2): 85% | Population Pyknosed Nuclei (%) ([1]; replicate 2): 25% | Population Tubulin-Different-Phenotype (%) ([1]; replicate 2): 75% | Total Cell Count ([1]; replicate 2): 78 | Growth Rate [2, 5]: 0 | Growth Rate [2, 6]: 0 | Growth Rate [2, 7]: 0 | Growth Rate [2, 8]: 0 | Growth Rate ([3]; 0 h, replicate number 1, timepoint 0 hours): 0 | Growth Rate [3, 5]: 0 | Growth Rate [3, 6]: 0 | Growth Rate [3, 7]: 0 | Growth Rate [3, 8]: 0 | Population Apoptotic (%) ([4]; 12 h, replicate 1): 87% and 88% and 55% | Population Fragmented Nuclei (%) ([4]; 12 h, replicate 1): 35% and 19% and 20% | Population Hoechst High Intensity Objects (%) ([4]; 12 h, replicate 1): 6% and 13% | Population Normal (%) ([4]; 12 h, replicate 1): 93% and 86% | Population Pyknosed Nuclei (%) ([4]; 12 h, replicate 1): 44% and 67% and 25% | Population Tubulin-Different-Phenotype (%) ([4]; 12 h, replicate 1): 94% and 60% | Total Cell Count ([4]; 12 h, replicate 1): 194 and 177 and 149 | Population Apoptotic (%) ([4]; 12 h, replicate 2): 90% and 68% | Population Fragmented Nuclei (%) ([4]; 12 h, replicate 2): 53% and 29% | Population Hoechst High Intensity Objects (%) ([4]; 12 h, replicate 2): 16% and 10% and 7% | Population Normal (%) ([4]; 12 h, replicate 2): 83% and 89% and 92% | Population Pyknosed Nuclei (%) ([4]; 12 h, replicate 2): 27% and 53% and 22% | Population Tubulin-Different-Phenotype (%) ([4]; 12 h, replicate 2): 55% and 100% and 43% | Total Cell Count ([4]; 12 h, replicate 2): 154 and 71 and 158 | Population Apoptotic (%) ([4]; 24 h, replicate 1): 98% and 82% | Population Fragmented Nuclei (%) ([4]; 24 h, replicate 1): 23% and 31% and 11% | Population Hoechst High Intensity Objects (%) ([4]; 24 h, replicate 1): 14% and 15% | Population Mitochondria Different-Phenotype (%) ([4]; 24 h, replicate 1): 100% and 88% and 63% | Population Normal (%) ([4]; 24 h, replicate 1): 85% and 84% | Population Pyknosed Nuclei (%) ([4]; 24 h, replicate 1): 75% and 54% and 32% | Population Tubulin-Different-Phenotype (%) ([4]; 24 h, replicate 1): 100% and 88% and 69% | Total Cell Count ([4]; 24 h, replicate 1): 179 and 191 and 200 | Population Apoptotic (%) ([4]; 24 h, replicate 2): 100% and 96% and 88% | Population Membrane Permeable-Phenotype (%) ([4]; 24 h, replicate 2): 50% and 81% and 33% | Population Mitochondria Different-Phenotype (%) ([4]; 24 h, replicate 2): 20% and 57% | Population Mitotic Cells (%) ([4]; 24 h, replicate 2): 0% and 3% and 11% | Population Normal (%) ([4]; 24 h, replicate 2): 83% and 67% and 90% | Population Tubulin-Different-Phenotype (%) ([4]; 24 h, replicate 2): 40% and 61% | Total Cell Count ([4]; 24 h, replicate 2): 154 and 69 and 193 | Population Apoptotic (%) ([4]; 48 h, replicate 1): 100% | Population Fragmented Nuclei (%) ([4]; 48 h, replicate 1): 28% | Population Healthy Nuclei (%) ([4]; 48 h, replicate 1): 1% | Population Hoechst High Intensity Objects (%) ([4]; 48 h, replicate 1): 16% | Population Membrane Permeable-Phenotype (%) ([4]; 48 h, replicate 1): 100% | Population Mitochondria Different-Phenotype (%) ([4]; 48 h, replicate 1): 100% | Population Mitotic Cells (%) ([4]; 48 h, replicate 1): 0% | Population Normal (%) ([4]; 48 h, replicate 1): 83% | Population Pyknosed Nuclei (%) ([4]; 48 h, replicate 1): 70% | Population Tubulin-Different-Phenotype (%) ([4]; 48 h, replicate 1): 100% | Total Cell Count ([4]; 48 h, replicate 1): 162 | Population Fragmented Nuclei (%) ([4]; 48 h, replicate 2): 19% | Population Healthy Nuclei (%) ([4]; 48 h, replicate 2): 33% | Population Hoechst High Intensity Objects (%) ([4]; 48 h, replicate 2): 37% | Population Membrane Permeable-Phenotype (%) ([4]; 48 h, replicate 2): 92% | Population Mitochondria Different-Phenotype (%) ([4]; 48 h, replicate 2): 92% | Population Normal (%) ([4]; 48 h, replicate 2): 62% | Population Pyknosed Nuclei (%) ([4]; 48 h, replicate 2): 47% | Population Tubulin-Different-Phenotype (%) ([4]; 48 h, replicate 2): 92% | Total Cell Count ([4]; 48 h, replicate 2): 70
